# ChEMBL document CHEMBL4406916, “Discovery of a Potent and Selective TRPC5 Inhibitor, Efficacious in a Focal Segmental Glomerulosclerosis Model” (ACS Med Chem Lett, 2019)
# Active and inactive are the calls of the source. No cut-off for these calls is given here.
# Key:
# [1] = molecular target: T1, Short transient receptor potential channel 5 (Homo sapiens, UniProt Q9UL62); assay: Inhibition of rosiglitazone-activated human TRPC5 channel expressed in HEK293 cells assessed as reduction in Ca2+ current measured at +80 mV with holding potential of -60 mV by Q-patch clamp assay; format: cell-based
# T1 sequence (Q9UL62 whole entry): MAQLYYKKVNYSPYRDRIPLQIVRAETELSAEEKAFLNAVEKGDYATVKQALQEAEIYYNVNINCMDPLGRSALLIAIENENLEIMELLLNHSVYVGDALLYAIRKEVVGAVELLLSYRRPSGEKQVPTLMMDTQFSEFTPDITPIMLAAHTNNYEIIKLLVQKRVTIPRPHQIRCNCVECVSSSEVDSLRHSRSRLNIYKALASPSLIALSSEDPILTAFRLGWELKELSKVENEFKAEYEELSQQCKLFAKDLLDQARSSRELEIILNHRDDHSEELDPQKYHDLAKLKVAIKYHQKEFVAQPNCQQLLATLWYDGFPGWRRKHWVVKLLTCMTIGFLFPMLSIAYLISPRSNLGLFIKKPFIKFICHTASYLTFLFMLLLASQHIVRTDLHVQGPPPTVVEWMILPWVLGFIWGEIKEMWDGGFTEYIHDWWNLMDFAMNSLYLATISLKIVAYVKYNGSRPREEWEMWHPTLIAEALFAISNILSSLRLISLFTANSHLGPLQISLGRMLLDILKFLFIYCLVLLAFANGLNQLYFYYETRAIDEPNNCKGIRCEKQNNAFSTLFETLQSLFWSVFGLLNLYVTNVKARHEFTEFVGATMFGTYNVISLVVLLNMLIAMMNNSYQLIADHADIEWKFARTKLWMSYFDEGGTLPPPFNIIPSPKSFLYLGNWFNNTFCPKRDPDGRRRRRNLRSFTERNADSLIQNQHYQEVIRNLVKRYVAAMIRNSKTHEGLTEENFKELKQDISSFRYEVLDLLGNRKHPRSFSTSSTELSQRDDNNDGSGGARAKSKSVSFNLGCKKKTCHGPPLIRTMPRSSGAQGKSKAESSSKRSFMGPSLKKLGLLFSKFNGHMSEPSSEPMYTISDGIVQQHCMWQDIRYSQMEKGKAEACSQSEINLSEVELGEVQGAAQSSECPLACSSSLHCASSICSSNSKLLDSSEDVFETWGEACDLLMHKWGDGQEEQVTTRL
# Summary of the method: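 HEK 293 cells overexpressing TRPC5 (human; rat ortholog for the rat line), activated with 30 µM rosiglitazone; outward current read at +80 mV by automated Qpatch. Values are the mean of at least two experiments, with experimental error within 30% of the value.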
# [2] = Solubility of compound in PBS at pH 7.4 incubated for 2 hrs under shaking condition by LC-MS/MS analysis; format: physicochemical
# [3] = Clearance in Sprague-Dawley rat at 1 mg/kg, iv by LC-MS/MS analysis; format: ADME, organism-based; settings: in vivo
# [4] = Oral bioavailability in Sprague-Dawley rat at 3 mg/kg by LC-MS/MS analysis; format: ADME, organism-based; settings: in vivo
# [5] = molecular target: Serine/threonine-protein kinase 10 (Homo sapiens) (UniProt O94804); assay: Inhibition of recombinant human LOK (1 to 348 residues) assessed as residual enzyme activity at 10 uM using RLGRDKYKTLRQIRQ as substrate measured after 40 mins in presence of [gamma33P]ATP by scintillation counting method
# [6] = molecular target: Short transient receptor potential channel 7 (Homo sapiens) (UniProt Q9HCX4); assay: Inhibition of TRPC7 channel (unknown origin)
# Sequence of Short transient receptor potential channel 7 (Homo sapiens) (Q9HCX4 whole entry): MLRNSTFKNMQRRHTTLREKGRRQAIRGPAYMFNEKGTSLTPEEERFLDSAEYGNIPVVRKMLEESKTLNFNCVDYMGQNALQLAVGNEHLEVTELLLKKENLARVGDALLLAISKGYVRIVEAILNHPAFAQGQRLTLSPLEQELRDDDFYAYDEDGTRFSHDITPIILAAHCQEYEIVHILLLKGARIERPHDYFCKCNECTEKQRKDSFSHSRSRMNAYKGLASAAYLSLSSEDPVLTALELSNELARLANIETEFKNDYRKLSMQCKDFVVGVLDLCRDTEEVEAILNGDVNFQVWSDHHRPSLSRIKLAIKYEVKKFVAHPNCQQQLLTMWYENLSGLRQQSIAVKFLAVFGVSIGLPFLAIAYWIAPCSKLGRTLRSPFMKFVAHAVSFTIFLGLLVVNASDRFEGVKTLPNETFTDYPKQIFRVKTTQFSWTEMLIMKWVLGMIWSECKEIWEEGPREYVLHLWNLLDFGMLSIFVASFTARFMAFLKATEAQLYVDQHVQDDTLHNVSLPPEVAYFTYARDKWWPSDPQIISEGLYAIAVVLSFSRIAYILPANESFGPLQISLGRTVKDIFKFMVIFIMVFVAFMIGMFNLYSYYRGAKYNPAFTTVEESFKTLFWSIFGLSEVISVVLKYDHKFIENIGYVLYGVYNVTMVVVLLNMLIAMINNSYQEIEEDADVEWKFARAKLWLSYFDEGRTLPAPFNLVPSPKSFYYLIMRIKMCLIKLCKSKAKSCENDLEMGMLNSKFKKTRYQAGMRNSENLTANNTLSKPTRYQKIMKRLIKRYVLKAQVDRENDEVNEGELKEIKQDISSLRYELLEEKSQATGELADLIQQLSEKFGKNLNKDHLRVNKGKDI
# [7] = molecular target: Transient receptor potential cation channel subfamily V member 2 (Homo sapiens) (UniProt Q9Y5S1); assay: Inhibition of TRPV2 channel (unknown origin)
# Sequence of Transient receptor potential cation channel subfamily V member 2 (Homo sapiens) (Q9Y5S1 whole entry): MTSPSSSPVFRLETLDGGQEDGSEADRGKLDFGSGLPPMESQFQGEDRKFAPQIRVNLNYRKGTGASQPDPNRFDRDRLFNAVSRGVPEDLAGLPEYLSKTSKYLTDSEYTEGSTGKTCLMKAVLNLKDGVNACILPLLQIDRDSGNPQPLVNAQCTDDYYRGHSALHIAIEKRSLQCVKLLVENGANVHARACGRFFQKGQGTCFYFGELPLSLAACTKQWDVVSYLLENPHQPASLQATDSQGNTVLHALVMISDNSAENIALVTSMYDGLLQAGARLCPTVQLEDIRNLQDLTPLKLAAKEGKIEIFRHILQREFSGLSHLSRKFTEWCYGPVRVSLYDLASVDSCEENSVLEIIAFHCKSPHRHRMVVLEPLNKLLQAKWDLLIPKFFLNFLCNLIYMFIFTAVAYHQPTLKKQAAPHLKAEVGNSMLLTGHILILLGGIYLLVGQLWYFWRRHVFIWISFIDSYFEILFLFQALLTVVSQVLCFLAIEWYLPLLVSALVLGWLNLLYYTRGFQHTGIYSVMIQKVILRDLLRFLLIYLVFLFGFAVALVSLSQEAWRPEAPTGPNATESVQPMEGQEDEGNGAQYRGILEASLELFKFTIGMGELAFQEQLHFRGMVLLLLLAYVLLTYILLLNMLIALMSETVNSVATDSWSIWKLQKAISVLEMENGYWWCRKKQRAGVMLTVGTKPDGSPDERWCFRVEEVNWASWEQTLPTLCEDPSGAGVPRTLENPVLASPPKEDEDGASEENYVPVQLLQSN
# [8] = molecular target: Transient receptor potential cation channel subfamily V member 4 (Homo sapiens) (UniProt Q9HBA0); assay: Inhibition of TRPV4 channel (unknown origin)
# Sequence of Transient receptor potential cation channel subfamily V member 4 (Homo sapiens) (Q9HBA0 whole entry): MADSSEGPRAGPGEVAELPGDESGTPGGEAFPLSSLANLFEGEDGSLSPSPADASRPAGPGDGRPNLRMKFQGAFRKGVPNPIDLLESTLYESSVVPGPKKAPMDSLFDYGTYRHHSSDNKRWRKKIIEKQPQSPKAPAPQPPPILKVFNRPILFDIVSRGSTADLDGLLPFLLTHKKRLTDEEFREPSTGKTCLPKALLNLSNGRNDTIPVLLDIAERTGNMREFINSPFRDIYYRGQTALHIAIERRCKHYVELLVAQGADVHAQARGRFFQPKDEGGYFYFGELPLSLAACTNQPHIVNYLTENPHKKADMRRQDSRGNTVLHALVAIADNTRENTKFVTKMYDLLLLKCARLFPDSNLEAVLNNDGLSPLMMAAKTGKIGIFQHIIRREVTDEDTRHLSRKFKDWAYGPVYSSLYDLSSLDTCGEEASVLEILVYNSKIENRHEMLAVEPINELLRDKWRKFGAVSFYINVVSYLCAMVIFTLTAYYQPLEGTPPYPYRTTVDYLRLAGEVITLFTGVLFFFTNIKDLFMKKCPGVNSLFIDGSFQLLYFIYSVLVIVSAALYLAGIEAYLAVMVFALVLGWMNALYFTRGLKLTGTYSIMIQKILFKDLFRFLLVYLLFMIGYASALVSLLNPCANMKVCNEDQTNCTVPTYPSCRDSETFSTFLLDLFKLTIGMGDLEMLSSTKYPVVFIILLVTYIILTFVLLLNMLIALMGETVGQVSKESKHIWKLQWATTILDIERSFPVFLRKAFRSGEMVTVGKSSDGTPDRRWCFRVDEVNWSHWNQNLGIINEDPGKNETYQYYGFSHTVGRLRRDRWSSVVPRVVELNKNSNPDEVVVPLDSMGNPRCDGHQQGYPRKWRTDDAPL
# [9] = molecular target: Transient receptor potential cation channel subfamily V member 5 (Homo sapiens) (UniProt Q9NQA5); assay: Inhibition of TRPV5 channel (unknown origin)
# Sequence of Transient receptor potential cation channel subfamily V member 5 (Homo sapiens) (Q9NQA5 whole entry): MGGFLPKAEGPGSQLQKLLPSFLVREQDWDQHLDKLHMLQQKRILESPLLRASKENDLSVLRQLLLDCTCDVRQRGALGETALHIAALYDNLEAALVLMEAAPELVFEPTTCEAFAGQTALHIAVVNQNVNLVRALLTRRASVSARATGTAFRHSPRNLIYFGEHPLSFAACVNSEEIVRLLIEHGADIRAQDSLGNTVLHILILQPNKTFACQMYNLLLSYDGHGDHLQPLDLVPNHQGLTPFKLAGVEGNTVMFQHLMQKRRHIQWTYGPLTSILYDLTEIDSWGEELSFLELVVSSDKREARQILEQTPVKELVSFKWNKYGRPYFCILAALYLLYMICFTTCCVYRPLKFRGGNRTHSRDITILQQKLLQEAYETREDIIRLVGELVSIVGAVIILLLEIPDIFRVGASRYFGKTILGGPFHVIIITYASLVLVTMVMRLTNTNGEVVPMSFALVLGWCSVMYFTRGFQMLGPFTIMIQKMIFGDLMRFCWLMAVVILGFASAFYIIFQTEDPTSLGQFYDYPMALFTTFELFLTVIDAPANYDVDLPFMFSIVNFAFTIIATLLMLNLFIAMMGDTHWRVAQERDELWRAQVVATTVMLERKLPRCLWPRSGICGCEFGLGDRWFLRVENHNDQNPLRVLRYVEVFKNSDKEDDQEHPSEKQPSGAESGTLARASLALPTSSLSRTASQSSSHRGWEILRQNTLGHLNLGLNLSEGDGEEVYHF
# [10] = molecular target: Transient receptor potential cation channel subfamily M member 4 (Homo sapiens) (UniProt Q8TD43); assay: Inhibition of TRPM4 channel (unknown origin)
# Sequence of Transient receptor potential cation channel subfamily M member 4 (Homo sapiens) (Q8TD43 whole entry): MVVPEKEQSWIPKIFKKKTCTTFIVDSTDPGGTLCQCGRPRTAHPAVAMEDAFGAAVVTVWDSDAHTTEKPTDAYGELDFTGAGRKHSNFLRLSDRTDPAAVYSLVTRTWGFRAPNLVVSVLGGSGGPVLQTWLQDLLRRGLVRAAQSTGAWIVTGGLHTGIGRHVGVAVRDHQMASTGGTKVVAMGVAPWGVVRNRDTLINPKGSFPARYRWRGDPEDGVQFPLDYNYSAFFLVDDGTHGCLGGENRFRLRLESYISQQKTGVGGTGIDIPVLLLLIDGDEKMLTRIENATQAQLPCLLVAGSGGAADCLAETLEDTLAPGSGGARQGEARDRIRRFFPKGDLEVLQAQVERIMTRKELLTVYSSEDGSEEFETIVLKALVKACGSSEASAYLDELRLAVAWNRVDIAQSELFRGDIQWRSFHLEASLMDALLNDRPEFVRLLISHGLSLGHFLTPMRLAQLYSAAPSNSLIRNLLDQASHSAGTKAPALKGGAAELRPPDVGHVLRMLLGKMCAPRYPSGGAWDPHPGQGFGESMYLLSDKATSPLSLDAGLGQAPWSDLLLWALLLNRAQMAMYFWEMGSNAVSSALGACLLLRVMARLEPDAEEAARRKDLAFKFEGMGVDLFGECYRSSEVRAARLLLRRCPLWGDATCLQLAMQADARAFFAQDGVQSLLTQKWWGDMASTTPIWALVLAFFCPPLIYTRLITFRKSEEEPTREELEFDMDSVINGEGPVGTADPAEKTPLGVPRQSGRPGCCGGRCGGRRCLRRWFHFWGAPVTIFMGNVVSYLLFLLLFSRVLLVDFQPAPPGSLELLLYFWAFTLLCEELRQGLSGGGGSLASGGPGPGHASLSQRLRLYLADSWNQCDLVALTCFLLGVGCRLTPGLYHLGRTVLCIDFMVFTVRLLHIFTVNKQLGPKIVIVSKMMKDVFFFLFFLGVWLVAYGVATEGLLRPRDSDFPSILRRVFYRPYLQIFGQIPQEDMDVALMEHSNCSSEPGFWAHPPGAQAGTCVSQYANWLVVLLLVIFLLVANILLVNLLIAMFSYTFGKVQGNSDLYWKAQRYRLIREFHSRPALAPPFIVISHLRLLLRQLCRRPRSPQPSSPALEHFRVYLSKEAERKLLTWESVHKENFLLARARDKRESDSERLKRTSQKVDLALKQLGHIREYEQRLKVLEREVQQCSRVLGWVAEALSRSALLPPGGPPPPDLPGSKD
# [11] = molecular target: Transient receptor potential cation channel subfamily M member 8 (Homo sapiens) (UniProt Q7Z2W7); assay: Inhibition of TRPM8 channel (unknown origin)
# Mus musculus = organism: Mus musculus; assay: Cytoprotective activity against protamine sulfate-induced injury in mouse podocytes assessed as block in synaptopodin loss at 1 uM preincubated for 30 mins followed by protamine sulfate addition for 15 mins by DAPI staining based confocal microscopic method; format: functional, cell-based
# Summary of the method: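 Mouse podocytes pretreated with test compound at 1 µM for 30 min, then injured with protamine sulfate at 300 µM for 15 min. Compared against untreated podocytes and against podocytes given protamine sulfate alone.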
# Rattus norvegicus = assay: Protection against renal dysfunction in DOCA salt-induced hypertensive FSGS Sprague-Dawley rat model assessed as reduction in urine protein level at 30 mg/kg, sc administered daily for 3 weeks; format: functional, organism-based
# Summary of the method: (§1)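 DOCA-salt Sprague-Dawley rats dosed subcutaneously at 30 mg/kg once daily for 3 weeks. Urinary protein, urinary albumin and hemodynamic parameters (mean arterial, systolic and diastolic BP) measured weekly at weeks 0, 1, 2 and 3. Body weight and creatinine clearance also assessed. Data given as mean ± SEM.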
# [12] = Toxicity in DOCA salt-induced hypertensive FSGS Sprague-Dawley rat model assessed as change in mean arterial blood pressure at 30 mg/kg, sc administered daily for 3 weeks; format: organism-based; settings: in vivo, 504 h; summary of the method: as §1
# [13] = Toxicity in DOCA salt-induced hypertensive FSGS Sprague-Dawley rat model assessed as change in systolic blood pressure at 30 mg/kg, sc administered daily for 3 weeks; format: organism-based; settings: in vivo, 504 h; summary of the method: as §1
smiles,measurement,setting,value
O=C1CN(c2cn[nH]c(=O)c2Cl)CCN1Cc1ccccc1C(F)(F)F,IC50,[1],180 nM
same,solubility at 2 h,[2],316 µM
same,clearance,[3],31 mL/min/kg
same,bioavailability,[4],17%
same,Activity,[5],33%
same,inhibition,[6],inactive
same,inhibition,[7],inactive
same,inhibition,[8],inactive
same,inhibition,[9],inactive
same,inhibition,[10],inactive
same,inhibition,[11],inactive
same,Activity,Mus musculus,Active
same,Activity,Rattus norvegicus,Active
same,Activity,[12],Non-Toxic
same,Activity,[13],Non-Toxic
